Rows were chosen to be rich in hits. Some 3.7% of all compounds tested hit in one or more screens of this group.
OX1R antag-1: antagonists of human orexin 1 receptor (OX1R). 330,000 compounds, 1.8% hits. OX1R-expressing cells, FRET antagonist read-out. Orexin/Hypocretin receptor type 1 (Homo sapiens), O43613. AID 485270, 2010. inhibition, % at 6.6 µM; in the data active = inhibition mostly above about 38%, no sharp cut-off; inactive = mostly below about 40%;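 also: 0% = agonist challenge alone and 100% = reference antagonist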
EP2 antag: human EP2 receptor antagonists, primary screen, TR-FRET cAMP, C6 glioma cells; inhibition, % at 25 µM; 260,000 compounds, 0.52% hits; C6 glioma cells expressing human EP2; cells stimulated with saturating PGE2;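 active = percent inhibition above 40 after rounding to a whole number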;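 also: rat C6 glioma host cells with rolipram phosphodiesterase inhibitor present; the protocol text gives 20 µM as final concentration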
Target sequence (P43116 whole entry, looked up): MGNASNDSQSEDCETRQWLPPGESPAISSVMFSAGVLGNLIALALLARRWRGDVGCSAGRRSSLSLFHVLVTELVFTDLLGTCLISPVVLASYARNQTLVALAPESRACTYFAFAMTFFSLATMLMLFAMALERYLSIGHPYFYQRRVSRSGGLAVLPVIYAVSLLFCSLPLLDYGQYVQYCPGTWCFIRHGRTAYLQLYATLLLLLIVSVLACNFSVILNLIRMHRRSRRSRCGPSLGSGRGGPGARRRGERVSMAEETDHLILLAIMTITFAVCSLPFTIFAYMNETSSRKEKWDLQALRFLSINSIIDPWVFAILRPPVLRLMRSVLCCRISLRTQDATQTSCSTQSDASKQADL
OX1R antag-2: OX1R (HCRTR1) antagonists, primary screen, fluorescence, CHO/OX1R cells, Fluo-8 calcium, orexin A; 330,000 compounds, 0.43% hits; AID 434989, 2010; Fluo-8 calcium fluorescence; inhibition, % at 5 µM;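 active = inhibition above its plate's threshold, mean inhibition of all tested compounds on the plate plus 3 SD, cut at about 37% in these data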;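 also: 0% = orexin A challenge wells and 100% = SB-334867-A antagonist wells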
GPR7 antag: GPR7 receptor antagonists, primary screen, cell-based, fluorescence, single concentration. 290,000 compounds, 1.1% hits. inhibition, % at 4.4 µM. GPR7-expressing cells, fluorescence antagonist assay. AID 1861, 2009. Neuropeptides B/W receptor type 1 (Homo sapiens), P48145; in the data active = inhibition above about 16%, passing the limit was not always enough;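 also: cells stimulated with the agonist NPW; 0% = agonist with vehicle and 100% = vehicle without agonist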
EP2 mod: EP2 receptor modulators, cAMP readout, primary screen, cell-based, HTRF cAMP, PGE2 stimulation; Prostaglandin E2 receptor EP2 subtype (Homo sapiens), P43116; EP2-expressing cells, cAMP HTRF FRET, PGE2 co-stimulation; induction, % at 25 µM; 260,000 compounds, 0.83% hits; AID 940, 2007;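 active = compounds whose cAMP rise, as percent of the full-agonist control response, exceeds 60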;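 also: rat C6 glioma line stably carrying human EP2 under a CMV promoter; the protocol text gives 20 µM as final concentration; 100% = response of wells given 1 µM PGE2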
CHO parental Ca: ATP-evoked calcium signal inhibitors, parental CHO, primary screen, counter-screen for OX1R antagonist project, cell-based, fluorescence, Fluo-8 calcium dye | parental CHO-K1, ATP-induced calcium, Fluo-8 fluorescence | inhibition, % at 5.6 µM | 330,000 compounds, 0.63% hits | AID 463079, 2010;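 active = inhibition above that plate's mean sample inhibition plus 3 SD, cut at about 26% in these data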;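 also: 0% = ATP-challenged DMSO wells and 100% = DMSO wells without ATP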
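Test system: untransfected parental CHO cell line; also added: ATP stimulus; dosing: 5.6 µM, single dose; signal: calcium-sensitive Fluo-8 fluorescence; measure: percent inhibition of ATP-evoked calcium rise, normalized to controls; benchmarks: low control ATP plus DMSO, high control DMSO only; replication: one well per compound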
OX1R Fluo8 conf: OX1R (HCRTR1) antagonists, confirmation, fluorescence, CHO/OX1R cells, Fluo-8 calcium, orexin A; AID 492963, 2010; orexin A calcium Fluo-8 fluorescence; 1,100 compounds, 38% hits; shares compounds with OX1R antag-2; inhibition, % at 5 µM; in the data active = inhibition above about 29%;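 also: 0% = agonist challenge alone and 100% = reference antagonist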
CHO Ca counter: ATP-evoked calcium inhibition in parental CHO, counter-screen for OX1R antagonist project, cell-based, fluorescence, CHO-K1, triplicate; shares compounds with OX1R antag-2; ATP-induced calcium, Fluo-8 fluorescence; inhibition, % at 5.6 µM; 1,100 compounds, 9.3% hits; AID 492965, 2010;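 active = inhibition above a per-plate limit, the mean inhibition of that plate's test compounds plus 3 SD, cut at about 25% in these data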;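 also: 0% = ATP challenge with DMSO and 100% = DMSO without ATP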
* = called active by the depositor; / = no result given.

SMILES	OX1R antag-1	EP2 antag	OX1R antag-2	GPR7 antag	EP2 mod	CHO parental Ca	OX1R Fluo8 conf	CHO Ca counter
S=C1NC2(CCCCCC2)N=C1c1ccccc1	23	5	14	-8	50	-10	/	/
Cc1cccc(Cn2c(NN)nc3c2c(=O)[nH]c(=O)n3C)c1	/	18	/	/	4	/	/	/
COc1ccccc1NS(=O)(=O)c1c(C(=O)N2CCCC2)c(C)n(C)c1C	6	/	-10	-1	/	3	/	/
O=C(CN1C(=O)c2ccccc2C1=O)Nc1ccccc1C(F)(F)F	15	/	-15	-3	/	-9	/	/
COc1ccc(NC(=O)CSc2nc3cc(C)ccc3cc2C)c(OC)c1	/	17	/	/	16	/	/	/
COc1ccc(-c2ocnc2C(=O)NCc2nn(-c3ccccc3)nc2C)cc1	25	17	38	-4	-65	24	8	29*
Cc1ccc(OCC(=O)N/N=C\c2cn(Cc3ccccc3)c3ccccc23)cc1C	8	5	-2	13	7	-7	/	/
C=CCC(COCc1ccccc1)NS(=O)(=O)c1ccccc1Br (stereo unspecified)	49	9	34	/	23	-11	8	-7
CCOC(=O)C(Cc1ccccc1)NC(=O)Cn1nnc(-c2ccccc2)n1 (stereo unspecified)	25	2	29	7	25	13	52*	17
COc1cc(CNC(C)c2ccccc2)cc(Br)c1OCc1ccccc1 (stereo unspecified)	-2	/	46*	-8	/	-3	22	-3
Cc1ccnc(-n2cccc2CN(CCCn2ccnc2)Cc2ccc(C)o2)c1	/	13	/	/	15	/	/	/
O=C1C=C(OCc2ccccc2)CN1	9	4	-19	-11	-8	-8	/	/
N#CC1=C(N)Oc2cc(O)ccc2C1c1cccnc1 (stereo unspecified)	55	4	17	-6	-4	7	/	/
N#Cc1cc2ccccc2nc1SCC(=O)Nc1ccccc1	/	17	/	/	15	/	/	/
CN(c1ccccc1)S(=O)(=O)c1ccc(C(=O)N2CCCC2)cc1	9	/	-15	/	/	-6	/	/
Cc1cc(-c2ccc(C)c(S(=O)(=O)NCCCN3CCN(c4ccccc4)CC3)c2)on1	4	/	-10	-2	/	-10	/	/
CCOC(=O)C1CCCN(C(=O)c2cccc(S(=O)(=O)N3CCCC3)c2)C1 (stereo unspecified)	10	/	-18	/	/	-13	/	/
O=C(NCCN1CCOCC1)c1ccc(S(=O)(=O)Nc2ccccc2)cc1	-4	/	-11	/	/	0	/	/
Cc1ccc(NC(=O)CCn2c(=S)oc3ccccc32)cc1	9	2	-12	-14	-22	-10	/	/
COc1ccc2c(c1)c1nc3ccccc3nc1n2CCCN1C(=O)c2ccccc2C1=O	12	14	-4	7	5	-7	/	/
CC(=O)c1cccc(N2C(=O)C3C(C(=O)Nc4cc(C)on4)C4(C)C=CC3(O4)C2C(=O)NC(C)(C)C)c1 (stereo unspecified)	18	8	-13	-8	3	-8	/	/
CCOCCn1c(CN2CCN(CCO)CC2)nc2c1c(=O)n(C)c(=O)n2C	-2	/	-2	-2	/	-2	/	/

Assay outcomes as filed in PubChem.
